Assay results from publication PMC6938543 (Vaccine, 2019).

Tests used:
[1] = tested on: Anti-α-PVP/MDPV polyclonal antibody; experiment: Competitive magnetic bead-based radioimmunoassay; format: binding, rat; conditions: MDPV-t2 tracer; for IC50: structurally related cathinones tested at 10 μM and 100 μM only
Outline: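 Sera came from male SD rats immunized sc with 100 μg bi-specific KLH conjugate plus 150 μL SAS. The competitive magnetic-bead RIA was specific for IgG binding and used tritium-labeled drug as tracer. Full inhibition curves with unlabeled drug gave IC50; one curve used a racemic homologous tritiated tracer. Analogues were tested only at 10 and 100 μM against 5 nM MDPV-t₂, scored as inhibition of tracer binding.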

[2] = MDPV and α-PVP serum concentrations after sc challenge dose; format: in vivo, rat; conditions: SAS and vaccinated rats, LC-MS/MS
[3] = humans; cited from earlier work
drug-specific pAb = conditions: pAb from earlier separate α-PVP and MDPV vaccines; cited from earlier work
male SD rats = format: in vivo, rat; conditions: SAS control rats; sc
Outline: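 Thirteen weeks after initial sc immunization (SAS alone or vaccine plus SAS), male SD rats (n=5–6/group) were habituated 60 min in litter-lined open-field chambers. They then got sc saline or drug at 0.3–5.6 mg/kg in ascending doses, 2–3 days apart, with each drug in a separate study. Video tracking ran 6 h; horizontal distance was summed per rat and reported as mean ± SD.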

[4] = Stability of α-PVP in extracted rat serum; format: physicochemical; conditions: 4 °C

Molecule	inhibition of MDPV-t2 binding ([1]; 100 μM ligand) [%]	IC50 [1] [µM]	further results
CNC(C)Cc1ccc2c(c1)OCO2 (racemic) [MDMA, (±)-3,4-methylenedioxymethamphetamine]	≤ 50	–	–
CCC(C(=O)c1ccc2c(c1)OCO2)N1CCCC1 (stereo not drawn) [3,4-Methylenedioxy-α-pyrrolidinobutiophenone]	50	100	–
CC(C(=O)c1ccc2c(c1)OCO2)N1CCCC1 (stereo not drawn) [3,4-Methylenedioxy-α-pyrrolidinopropiophenone]	–	> 100	–
C[C@H](N)C(=O)c1ccccc1 [(S)-Cathinone]	–	> 100	–
CCCC(C(=O)c1ccc2c(c1)OCO2)N1CCCC1 (stereo not shown) [MDPV, 3,4-Methylenedioxypyrovalerone]	–	–	serum concentration 24 h after drug administration [2]: below the lower limit of quantitation; blood concentrations associated with recreational use [3]: 10 to 50 ng/mL; blood concentrations at intoxication and overdose [3]: 50 to 300 ng/mL; pAb affinities constants (drug-specific pAb): micromolar range
CNC(C)C(=O)c1ccc(C)cc1 (stereo not shown) [Mephedrone]	–	> 100	–
CNC(C)C(=O)c1ccc2c(c1)OCO2 (stereo not shown) [Methylone]	–	> 100	–
CCCC(NC)C(=O)c1ccccc1 (stereo not shown) [Pentedrone]	–	> 100	–
CCCC(NC)C(=O)c1ccc2c(c1)OCO2 (stereo not shown) [Pentylone]	–	> 100	–
CCCC(C(=O)c1ccc(C)cc1)N1CCCC1 (stereo not shown) [Pyrovalerone]	–	–	inhibition of MDPV-t2 binding ([1]; 10 μM ligand): 68%
COC(=O)[C@H]1[C@@H](OC(=O)c2ccccc2)C[C@@H]2CC[C@H]1N2C [cocaine]	≤ 50	–	–
NCCc1ccc(O)c(O)c1 [dopamine]	≤ 50	–	–
CNC[C@H](O)c1ccc(O)c(O)c1 [epinephrine]	≤ 50	–	–
CN[C@@H](C)Cc1ccccc1 [methamphetamine]	≤ 50	–	–
NC[C@H](O)c1ccc(O)c(O)c1 [norepinephrine]	≤ 50	–	–
c1ccc(C2(N3CCCCC3)CCCCC2)cc1 [phencyclidine]	≤ 50	–	–
CN[C@@H](C)[C@@H](O)c1ccccc1 [pseudoephedrine]	≤ 50	–	–
NCCc1c[nH]c2ccc(O)cc12 [serotonin]	≤ 50	–	–
NCCc1ccc(O)cc1 [tyramine]	≤ 50	–	–
CCCC(C(=O)c1ccccc1)N1CCCC1 (stereo not drawn) [α-PVP, α-pyrrolidinovalerophenone]	–	–	dose of peak effect on horizontal movement (male SD rats): 1.0 mg/kg; serum concentration 24 h after drug administration [2]: below the lower limit of quantitation; stability in extracted serum [4]: at least 59 h; pAb affinities constants (drug-specific pAb): micromolar range
(S)-Methcathinone	–	> 100	–
